Measurements published in ChEMBL document CHEMBL4390639, “Design, Synthesis, and Biological Evaluation of Novel Allosteric Protein Disulfide Isomerase Inhibitors” (J Med Chem, 2019).
The source made the active and inactive calls. The calls are words filed in the database; no cut-off is given here.

Assays:
U-87 MG [1] = assay: Up regulation of EID3 gene expression in human U87MG cells at 16 uM incubated for 4 hrs followed by bromouridine addition during last 30 mins of incubation by TRIzol-reagent based Bru-Seq analysis relative to control; assay type: functional, U-87MG ATCC
How it was run: (§1)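 U87MG cells exposed to compound or DMSO vehicle for 4 h, with 2 mM bromouridine added for the final 30 min. Total RNA isolated with TRIzol; Bru-labelled nascent RNA captured on anti-BrdU antibody-conjugated magnetic beads and sequenced. Transcript abundance expressed as RPKM relative to DMSO. Experiment performed once.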

U-87 MG [2] = assay: Down regulation of LIF gene expression in human U87MG cells at 16 uM incubated for 4 hrs followed by bromouridine addition during last 30 mins of incubation by TRIzol-reagent based Bru-Seq analysis relative to control; assay type: functional, U-87MG ATCC
U-87 MG [3] = assay: Down regulation of STRA6 gene expression in human U87MG cells at 16 uM incubated for 4 hrs followed by bromouridine addition during last 30 mins of incubation by TRIzol-reagent based Bru-Seq analysis relative to control; assay type: functional, U-87MG ATCC; how it was run: as §1
U-87 MG [4] = assay: Down regulation of IL1B gene expression in human U87MG cells at 16 uM incubated for 4 hrs followed by bromouridine addition during last 30 mins of incubation by TRIzol-reagent based Bru-Seq analysis relative to control; assay type: functional, U-87MG ATCC; how it was run: as §1
U-87 MG [5] = assay: Down regulation of GGT4P gene expression in human U87MG cells at 16 uM incubated for 4 hrs followed by bromouridine addition during last 30 mins of incubation by TRIzol-reagent based Bru-Seq analysis relative to control; assay type: functional, U-87MG ATCC
U-87 MG [6] = assay: Down regulation of BIRC3 gene expression in human U87MG cells at 16 uM incubated for 4 hrs followed by bromouridine addition during last 30 mins of incubation by TRIzol-reagent based Bru-Seq analysis relative to control; assay type: functional, U-87MG ATCC
U-87 MG [7] = assay: Down regulation of CSF3 gene expression in human U87MG cells at 16 uM incubated for 4 hrs followed by bromouridine addition during last 30 mins of incubation by TRIzol-reagent based Bru-Seq analysis relative to control; assay type: functional, U-87MG ATCC; how it was run: as §1
U-87 MG [8] = assay: Up regulation of OSGIN1 gene expression in human U87MG cells at 16 uM incubated for 4 hrs followed by bromouridine addition during last 30 mins of incubation by TRIzol-reagent based Bru-Seq analysis relative to control; assay type: functional, U-87MG ATCC; how it was run: as §1
U-87 MG [9] = assay: Up regulation of AC005324.3 gene expression in human U87MG cells at 16 uM incubated for 4 hrs followed by bromouridine addition during last 30 mins of incubation by TRIzol-reagent based Bru-Seq analysis relative to control; assay type: functional, U-87MG ATCC; how it was run: as §1
U-87 MG [10] = assay: Down regulation of CTHRC1 gene expression in human U87MG cells at 16 uM incubated for 4 hrs followed by bromouridine addition during last 30 mins of incubation by TRIzol-reagent based Bru-Seq analysis relative to control; assay type: functional, U-87MG ATCC; how it was run: as §1
U-87 MG [11] = assay: Down regulation of CD83 gene expression in human U87MG cells at 16 uM incubated for 4 hrs followed by bromouridine addition during last 30 mins of incubation by TRIzol-reagent based Bru-Seq analysis relative to control; assay type: functional, U-87MG ATCC
U-87 MG [12] = assay: Down regulation of AC139722.1 gene expression in human U87MG cells at 16 uM incubated for 4 hrs followed by bromouridine addition during last 30 mins of incubation by TRIzol-reagent based Bru-Seq analysis relative to control; assay type: functional, U-87MG ATCC; how it was run: as §1
U-87 MG [13] = assay: Down regulation of KIAA0040 gene expression in human U87MG cells at 16 uM incubated for 4 hrs followed by bromouridine addition during last 30 mins of incubation by TRIzol-reagent based Bru-Seq analysis relative to control; assay type: functional, U-87MG ATCC
U-87 MG [14] = assay: Down regulation of AC124276.2 gene expression in human U87MG cells at 16 uM incubated for 4 hrs followed by bromouridine addition during last 30 mins of incubation by TRIzol-reagent based Bru-Seq analysis relative to control; assay type: functional, U-87MG ATCC
[15] = target: 72 kDa type IV collagenase (Homo sapiens) (UniProt P08253); assay: Inhibition of MMP2 activity in human U87MG cells at 10 uM […] by gelatin zymographic method; assay type: cell-based
72 kDa type IV collagenase (Homo sapiens), sequence (P08253 110-660 limits assumed): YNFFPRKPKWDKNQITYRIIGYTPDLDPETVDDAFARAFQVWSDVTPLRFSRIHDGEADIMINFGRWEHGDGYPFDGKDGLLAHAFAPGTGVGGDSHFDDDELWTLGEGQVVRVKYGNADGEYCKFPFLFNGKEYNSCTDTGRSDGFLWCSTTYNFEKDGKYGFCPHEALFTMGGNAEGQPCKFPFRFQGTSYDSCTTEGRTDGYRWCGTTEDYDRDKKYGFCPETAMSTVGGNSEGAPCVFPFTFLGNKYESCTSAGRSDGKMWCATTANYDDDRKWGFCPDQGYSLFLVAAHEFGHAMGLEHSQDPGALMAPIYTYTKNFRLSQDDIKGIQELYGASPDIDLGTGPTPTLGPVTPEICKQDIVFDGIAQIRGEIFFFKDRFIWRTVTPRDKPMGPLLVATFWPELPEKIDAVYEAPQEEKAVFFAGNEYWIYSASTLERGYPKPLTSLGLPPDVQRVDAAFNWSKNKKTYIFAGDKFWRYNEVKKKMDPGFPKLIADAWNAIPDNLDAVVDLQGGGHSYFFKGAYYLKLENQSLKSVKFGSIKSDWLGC

U-87 MG [16] = assay: Up regulation of SESN2 gene expression in human U87MG cells at 10 uM incubated for 4 hrs followed by bromouridine addition during last 30 mins of incubation by TRIzol-reagent based Bru-Seq analysis relative to control; assay type: functional, U-87MG ATCC; how it was run: as §1
U-87 MG [17] = assay: Down regulation of E2F8 gene expression in human U87MG cells at 10 uM incubated for 4 hrs followed by bromouridine addition during last 30 mins of incubation by TRIzol-reagent based Bru-Seq analysis relative to control; assay type: functional, U-87MG ATCC
U-87 MG [18] = assay: Down regulation of LRRC63 gene expression in human U87MG cells at 10 uM incubated for 4 hrs followed by bromouridine addition during last 30 mins of incubation by TRIzol-reagent based Bru-Seq analysis relative to control; assay type: functional, U-87MG ATCC
U-87 MG [19] = assay: Down regulation of MAD2L1 gene expression in human U87MG cells at 10 uM incubated for 4 hrs followed by bromouridine addition during last 30 mins of incubation by TRIzol-reagent based Bru-Seq analysis relative to control; assay type: functional, U-87MG ATCC
How it was run: (§2)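 Nascent transcription (Bru-seq) in U87MG cells: treatment at 10 μM for 4 h, with 2 mM bromouridine added for the final 30 min. Total RNA isolated with TRIzol; Bru-labelled RNA captured using anti-BrdU antibody on magnetic beads, then sequenced. Transcript traces reported as RPKM compared with DMSO-treated cells. Single experiment.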

U-87 MG [20] = assay: Up regulation of NUPR1 gene expression in human U87MG cells at 10 uM incubated for 4 hrs followed by bromouridine addition during last 30 mins of incubation by TRIzol-reagent based Bru-Seq analysis relative to control; assay type: functional, U-87MG ATCC; how it was run: as §1
U-87 MG [21] = assay: Down regulation of MYBL1 gene expression in human U87MG cells at 10 uM incubated for 4 hrs followed by bromouridine addition during last 30 mins of incubation by TRIzol-reagent based Bru-Seq analysis relative to control; assay type: functional, U-87MG ATCC; how it was run: as §2
U-87 MG [22] = assay: Down regulation of ZNF404 gene expression in human U87MG cells at 10 uM incubated for 4 hrs followed by bromouridine addition during last 30 mins of incubation by TRIzol-reagent based Bru-Seq analysis relative to control; assay type: functional, U-87MG ATCC; how it was run: as §1
U-87 MG [23] = assay: Up regulation of TM4SF19-TCTEX1D2 gene expression in human U87MG cells at 10 uM incubated for 4 hrs followed by bromouridine addition during last 30 mins of incubation by TRIzol-reagent based Bru-Seq analysis relative to control; assay type: functional, U-87MG ATCC
How it was run: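 U87MG cells treated 4 h with test compound (10 or 16 μM, as per line) or DMSO; 2 mM bromouridine added for final 30 min. Total RNA isolated with TRIzol, Bru-labelled nascent RNA captured with anti-BrdU antibody magnetic beads and sequenced; transcript abundance (RPKM) compared with DMSO control. Single experiment.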

U-87 MG [24] = assay: Down regulation of BBS10 gene expression in human U87MG cells at 10 uM incubated for 4 hrs followed by bromouridine addition during last 30 mins of incubation by TRIzol-reagent based Bru-Seq analysis relative to control; assay type: functional, U-87MG ATCC
U-87 MG [25] = assay: Up regulation of HSPH1 gene expression in human U87MG cells at 10 uM incubated for 4 hrs followed by bromouridine addition during last 30 mins of incubation by TRIzol-reagent based Bru-Seq analysis relative to control; assay type: functional, U-87MG ATCC; how it was run: as §1

COC(=O)c1cccc(/C=C/C(=O)c2cccc(O)c2)c1
fold change (FC) (U-87 MG [1]): 4.8 | fold change (FC) (U-87 MG [2]): 2.7 | fold change (FC) (U-87 MG [3]): 4 | fold change (FC) (U-87 MG [4]): 5.5 | fold change (FC) (U-87 MG [5]): 3.3 | fold change (FC) (U-87 MG [6]): 3.3 | fold change (FC) (U-87 MG [7]): 8.3 | fold change (FC) (U-87 MG [8]): 5.4 | fold change (FC) (U-87 MG [9]): 5.3 | fold change (FC) (U-87 MG [10]): 3.4 | fold change (FC) (U-87 MG [11]): 2.7 | fold change (FC) (U-87 MG [12]): 4.7 | fold change (FC) (U-87 MG [13]): 2.6 | fold change (FC) (U-87 MG [14]): 2.9

O=C(/C=C/c1ccc(-c2cccnc2)cc1)c1cccc(O)c1
inhibition [15]: Active

CCCCCN(CCCCC)S(=O)(=O)c1ccc(C(=O)/C=C/c2cccc(C#N)c2)cc1
fold change (FC) (U-87 MG [16]): 26.9 | fold change (FC) (U-87 MG [17]): 2.4 | fold change (FC) (U-87 MG [18]): 2.5 | fold change (FC) (U-87 MG [19]): 2.4 | fold change (FC) (U-87 MG [20]): 11.8 | fold change (FC) (U-87 MG [21]): 2.6 | fold change (FC) (U-87 MG [22]): 2.7 | fold change (FC) (U-87 MG [23]): 8.7 | fold change (FC) (U-87 MG [24]): 2.3 | fold change (FC) (U-87 MG [25]): 20
